These results are taken from ChEMBL document CHEMBL3244145, “Synthesis and quantitative structure--activity relationships of some antibacterial 3-formylrifamycin SV N-(4-substituted phenyl)piperazinoacethydrazones” (J Med Chem, 1978).

Values after ≈ are worked out from the molar mass of the structure shown. Active and inactive are the calls of the source.

For data set [1], the system named is Mycolicibacterium phlei. In words: Antimicrobial activity against Mycobacterium phlei 111 by serial dilution method. In kind it is functional. To be noted: for MIC: Mycolicibacterium phlei, 111.
For data set [2], the system named is Bacillus subtilis. In words: Antimicrobial activity against Bacillus subtilis 104 by serial dilution method. In kind it is functional. To be noted: for MIC: Bacillus subtilis, 104.
In data set [3] the test system is Clostridium perfringens. In words: Antimicrobial activity against Clostridium perfringens 2 by serial dilution method. Format: functional. To be noted: for MIC: Clostridium perfringens, 2. The gist of the method:
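Broth MICs were determined by serial dilution of the hydrazones, run in triplicate. Where results differed, the standard deviation of the three determinations is reported.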

Data set [4] has as its system Staphylococcus aureus. As to the kind of experiment: Antimicrobial activity against Staphylococcus aureus 11 by serial dilution method. Format: functional. To be noted: for MIC: Staphylococcus aureus, 11.
For data set [5], the system named is L929. In words: Cytotoxicity against mouse L929 cells by microscopic analysis. Format: cell-based.
Data set [6] concerns Vaccinia virus. In words: Antiviral activity against Vaccinia virus infected in L929 cells assessed as reduction in plaque formation after 3 to 4 days by crystal violet staining method. Format: functional, organism-based. To be noted: Orthopoxvirus vaccinia.
Data set [7] relates to Mycobacterium tuberculosis. In words: Antimicrobial activity against Mycobacterium tuberculosis H37Rv by agar dilution method. To be noted: for MIC: Mycobacterium tuberculosis, H37Rv. In kind it is functional. In a few lines:
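Agar dilution: the hydrazone is dissolved in warm Middlebrook agar and serially diluted into two quadrants of a quartered dish, with two drug-free quadrants. After cooling, 0.1 mL of M. tuberculosis suspension (McFarland no. 1, set spectrophotometrically) is inoculated. Plates are incubated 14 days at 37 °C under 5% CO2 and scored for colonies. Run in duplicate.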
Background: Agar dilution tests growth on a series of plates holding different concentrations.

The term MIC denotes the smallest concentration in the dilution series that meets the test's criterion for growth inhibition.

Regarding `CO[C@H]1/C=C/O[C@@]2(C)Oc3c(C)c(O)c4c(O)c(c(/C=N/NC(=O)CN5CCN(c6ccc(C)cc6)CC5)c(O)c4c3C2=O)NC(=O)/C(C)=C\C=C\[C@H](C)[C@H](O)[C@@H](C)[C@@H](O)[C@@H](C)[C@H](OC(C)=O)[C@@H]1C`, the “log(1/C)” value is recorded as 5.14 in data set [1]; 5.27 in data set [2]; 8.14 in data set [3]; 7.4 in data set [4]; 4.96 in data set [7]. Moreover, the minimum inhibitory concentration (MIC) in data set [1] is 7 µg/mL (≈ 7.32 µM); in data set [2], 5.1 µg/mL (≈ 5.33 µM); in data set [3] it was 0.007 µg/mL (≈ 0.00732 µM); in data set [4] it was 0.038 µg/mL (≈ 0.0397 µM); in data set [7], 10.5 µg/mL (≈ 11 µM). The Activity result in data set [5] was “Toxic”. Further, the result in data set [6] was inactive.
`CO[C@H]1/C=C/O[C@@]2(C)Oc3c(C)c(O)c4c(O)c(c(/C=N/NC(=O)CN5CCN(c6ccc([N+](=O)[O-])cc6)CC5)c(O)c4c3C2=O)NC(=O)/C(C)=C\C=C\[C@H](C)[C@H](O)[C@@H](C)[C@@H](O)[C@@H](C)[C@H](OC(C)=O)[C@@H]1C`: the “log(1/C)” value was 4.93 in data set [1]; 4.9 in data set [2]; 8.3 in data set [3]; 7.6 in data set [4]; 4.74 in data set [7]. Besides, the MIC in data set [1] was found to be 11.5 µg/mL (≈ 11.7 µM); in data set [2] it was 12.3 µg/mL (≈ 12.5 µM); in data set [3], 0.005 µg/mL (≈ 0.00507 µM); in data set [4], 0.025 µg/mL (≈ 0.0253 µM); in data set [7] it was 18 µg/mL (≈ 18.2 µM). Moreover, the Activity entry in data set [5] was “Toxic”. Moreover, in data set [6], the result was inactive.
As to `CO[C@H]1/C=C/O[C@@]2(C)Oc3c(C)c(O)c4c(O)c(c(/C=N/NC(=O)CN5CCN(c6ccc(C(C)C)cc6)CC5)c(O)c4c3C2=O)NC(=O)/C(C)=C\C=C\[C@H](C)[C@H](O)[C@@H](C)[C@@H](O)[C@@H](C)[C@H](OC(C)=O)[C@@H]1C`, the “log(1/C)” value came to 5.48 in data set [1]; 5.3 in data set [2]; 8.52 in data set [3]; 7.56 in data set [4]; 5.04 in data set [7]. The MIC in data set [1] is 3.25 µg/mL (≈ 3.3 µM); in data set [2], 4.9 µg/mL (≈ 4.98 µM); in data set [3], 0.003 µg/mL (≈ 0.00305 µM); in data set [4] it was 0.027 µg/mL (≈ 0.0274 µM); in data set [7], 9 µg/mL (≈ 9.14 µM). For the same compound, in data set [5], the Activity result is reported as “Toxic”. Further, the result in data set [6] was inactive.
Turning to `CO[C@H]1/C=C/O[C@@]2(C)Oc3c(C)c(O)c4c(O)c(c(/C=N/NC(=O)CN5CCN(c6ccc(F)cc6)CC5)c(O)c4c3C2=O)NC(=O)/C(C)=C\C=C\[C@H](C)[C@H](O)[C@@H](C)[C@@H](O)[C@@H](C)[C@H](OC(C)=O)[C@@H]1C`, the “log(1/C)” value is 5.22 in data set [1]; 5.3 in data set [2]; 8.51 in data set [3]; 7.06 in data set [4]; 4.81 in data set [7]. Further, the MIC in data set [1] is 5.75 µg/mL (≈ 5.99 µM); in data set [2], 4.8 µg/mL (≈ 5 µM); in data set [3], 0.005 µg/mL (≈ 0.00521 µM); in data set [4], 0.084 µg/mL (≈ 0.0875 µM); in data set [7], 15 µg/mL (≈ 15.6 µM). For the same compound, the Activity result in data set [5] was “Toxic”. Moreover, the result in data set [6] was inactive.
On to `CO[C@H]1/C=C/O[C@@]2(C)Oc3c(C)c(O)c4c(O)c(c(/C=N/NC(=O)CN5CCN(c6ccc(Cl)cc6)CC5)c(O)c4c3C2=O)NC(=O)/C(C)=C\C=C\[C@H](C)[C@H](O)[C@@H](C)[C@@H](O)[C@@H](C)[C@H](OC(C)=O)[C@@H]1C`, for which the “log(1/C)” value in data set [1] came out at 5.19; in data set [2], 5.31; in data set [3], 8.21; in data set [4], 7.43; in data set [7], 4.91. Besides, the MIC is 6.38 µg/mL (≈ 6.53 µM) in data set [1]; 4.8 µg/mL (≈ 4.92 µM) in data set [2]; 0.006 µg/mL (≈ 0.00614 µM) in data set [3]; 0.036 µg/mL (≈ 0.0369 µM) in data set [4]; 12 µg/mL (≈ 12.3 µM) in data set [7]. Besides, the Activity result in data set [5] is “Toxic”. The outcome in data set [6] was inactive.
For the compound `CO[C@H]1/C=C/O[C@@]2(C)Oc3c(C)c(O)c4c(O)c(c(/C=N/NC(=O)CN5CCN(c6ccc(C#N)cc6)CC5)c(O)c4c3C2=O)NC(=O)/C(C)=C\C=C\[C@H](C)[C@H](O)[C@@H](C)[C@@H](O)[C@@H](C)[C@H](OC(C)=O)[C@@H]1C`, the “log(1/C)” value in data set [1] worked out at 4.65; in data set [2], 4.77; in data set [3] it was 8.14; in data set [4], 7.07; in data set [7], 4.72. In addition, the MIC is 21.5 µg/mL (≈ 22.2 µM) in data set [1]; 16.3 µg/mL (≈ 16.9 µM) in data set [2]; 0.007 µg/mL (≈ 0.00724 µM) in data set [3]; 0.082 µg/mL (≈ 0.0848 µM) in data set [4]; 18.6 µg/mL (≈ 19.2 µM) in data set [7]. Further, in data set [5], the Activity entry is reported as “Toxic”. Moreover, in data set [6], the result was inactive.
Take `CO[C@H]1/C=C/O[C@@]2(C)Oc3c(C)c(O)c4c(O)c(c(/C=N/NC(=O)CN5CCN(c6ccc(Br)cc6)CC5)c(O)c4c3C2=O)NC(=O)/C(C)=C\C=C\[C@H](C)[C@H](O)[C@@H](C)[C@@H](O)[C@@H](C)[C@H](OC(C)=O)[C@@H]1C`: the “log(1/C)” value in data set [1] worked out at 5.22; in data set [2] it was 5.31; in data set [3] it was 8.23; in data set [4], 7.46; in data set [7] it was 5.08. Also, the MIC in data set [1] was found to be 6.13 µg/mL (≈ 6 µM); in data set [2], 5 µg/mL (≈ 4.9 µM); in data set [3], 0.006 µg/mL (≈ 0.00588 µM); in data set [4], 0.035 µg/mL (≈ 0.0343 µM); in data set [7] it was 8.4 µg/mL (≈ 8.23 µM). Moreover, the Activity entry in data set [5] is reported as “Toxic”. Besides, in data set [6], the outcome was inactive.
On to `CO[C@H]1/C=C/O[C@@]2(C)Oc3c(C)c(O)c4c(O)c(c(/C=N/NC(=O)CN5CCN(c6ccc(C(F)(F)F)cc6)CC5)c(O)c4c3C2=O)NC(=O)/C(C)=C\C=C\[C@H](C)[C@H](O)[C@@H](C)[C@@H](O)[C@@H](C)[C@H](OC(C)=O)[C@@H]1C`, for which the “log(1/C)” value turned out to be 5.14 in data set [1]; 5.01 in data set [2]; 8.7 in data set [3]; 7.62 in data set [4]; 4.75 in data set [7]. Moreover, the MIC in data set [1] was determined as 7.38 µg/mL (≈ 7.31 µM); in data set [2], 9.8 µg/mL (≈ 9.7 µM); in data set [3] it was 0.002 µg/mL (≈ 0.00198 µM); in data set [4] it was 0.024 µg/mL (≈ 0.0238 µM); in data set [7] it was 18 µg/mL (≈ 17.8 µM). For the same compound, the Activity entry in data set [5] is recorded as “Toxic”. Besides, the result in data set [6] was inactive.
In the case of `CO[C@H]1/C=C/O[C@@]2(C)Oc3c(C)c(O)c4c(O)c(c(/C=N/N5CCN(C)CC5)c(O)c4c3C2=O)NC(=O)/C(C)=C\C=C\[C@H](C)[C@H](O)[C@@H](C)[C@@H](O)[C@@H](C)[C@H](OC(C)=O)[C@@H]1C` [RIFAMPIN], the “log(1/C)” value in data set [1] is 6.48; in data set [2], 6.59; in data set [3] it was 8.44; in data set [4], more than 8.07; in data set [7], 5.91. Further, the MIC in data set [1] is 0.27 µg/mL (≈ 0.328 µM); in data set [2] it was 0.21 µg/mL (≈ 0.255 µM); in data set [3] it was 0.003 µg/mL (≈ 0.00365 µM); in data set [4] it was less than 0.007 µg/mL; in data set [7] it was 1 µg/mL (≈ 1.22 µM).
Consider `CO[C@H]1/C=C/O[C@@]2(C)Oc3c(C)c(O)c4c(O)c(c(/C=N/NC(=O)CN5CCN(c6ccc(Oc7ccccc7)cc6)CC5)c(O)c4c3C2=O)NC(=O)/C(C)=C\C=C\[C@H](C)[C@H](O)[C@@H](C)[C@@H](O)[C@@H](C)[C@H](OC(C)=O)[C@@H]1C`, for which the “log(1/C)” value in data set [1] amounted to 5.24; in data set [2], 5.32; in data set [3], 8.11; in data set [4], 7.74; in data set [7] it was 4.84. The MIC in data set [1] stood at 6 µg/mL (≈ 5.8 µM); in data set [2], 5 µg/mL (≈ 4.83 µM); in data set [3], 0.008 µg/mL (≈ 0.00774 µM); in data set [4] it was 0.019 µg/mL (≈ 0.0184 µM); in data set [7], 15 µg/mL (≈ 14.5 µM). Also, the Activity result in data set [5] is reported as “Toxic”. Besides, the result in data set [6] was inactive.
Regarding `CO[C@H]1/C=C/O[C@@]2(C)Oc3c(C)c(O)c4c(O)c(c(/C=N/NC(=O)CN5CCN(c6ccc(C(C)(C)C)cc6)CC5)c(O)c4c3C2=O)NC(=O)/C(C)=C\C=C\[C@H](C)[C@H](O)[C@@H](C)[C@@H](O)[C@@H](C)[C@H](OC(C)=O)[C@@H]1C`, the “log(1/C)” value in data set [1] was found to be 5.44; in data set [2], 5.32; in data set [3], 8.7; in data set [4], 7.49; in data set [7], 5.12. In addition, the MIC in data set [1] was found to be 3.63 µg/mL (≈ 3.64 µM); in data set [2] it was 4.8 µg/mL (≈ 4.81 µM); in data set [3], 0.002 µg/mL (≈ 0.002 µM); in data set [4] it was 0.033 µg/mL (≈ 0.0331 µM); in data set [7], 7.5 µg/mL (≈ 7.51 µM). Moreover, the Activity entry in data set [5] was “Toxic”. In data set [6], the result was inactive.
On to `COc1ccc(N2CCN(CC(=O)N/N=C/c3c4c(O)c5c(O)c(C)c6c(c5c3O)C(=O)[C@@](C)(O/C=C/[C@H](OC)[C@@H](C)[C@@H](OC(C)=O)[C@H](C)[C@H](O)[C@H](C)[C@@H](O)[C@@H](C)/C=C/C=C(/C)C(=O)N4)O6)CC2)cc1`, for which the “log(1/C)” value is 5.27 in data set [1]; 4.93 in data set [2]; 8.14 in data set [3]; 7.26 in data set [4]; 4.81 in data set [7]. For the same compound, the MIC in data set [1] turned out to be 5.25 µg/mL (≈ 5.4 µM); in data set [2], 11.3 µg/mL (≈ 11.6 µM); in data set [3], 0.007 µg/mL (≈ 0.0072 µM); in data set [4], 0.054 µg/mL (≈ 0.0555 µM); in data set [7], 15 µg/mL (≈ 15.4 µM). The Activity entry in data set [5] was “Toxic”. In addition, the result in data set [6] was inactive.
